# MT1-MMP act inh = blocks activation of human MT1-MMP | actives 0.061% (n = 360,000) | P50281 | GFP/RFP ratio change, % at 20 µM | HT1080 RFP-PRO-GFP cells, GFP/RFP ratio fluorescence, overnight; percent of plate control window, DMSO zero;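 active = GFP/RFP ratio change of at least 30% with cell ATP level not reduced by more than half and red fluorescence within 50% of control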
#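 system = RFP-PRO-GFP reporter HT1080 cells | dosing = 20 µM single dose, 1% DMSO | timing = overnight cell settling, then overnight compound exposure, 37 °C, 5% CO2 | read-out basis = GFP/RFP fluorescence ratio | controls = DMSO and RFP-L50D-GFP cell wells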
# Cardio protect = protects H9c2 cardiomyocytes from peroxide injury. H2O2 injury protection, ATPLite, 2 h. protection from H2O2 cell death, % at 20 µM. actives 0.63% (n = 360,000). AID 588492;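 active = compounds giving at least 50% protection of heart cells from peroxide-induced death in the single-dose screen, raw or plate-pattern-corrected value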
# Tn6 DDE FP = DD(E)-Tn6 binding inhibition, primary FP screen; inhibition, % at 8.3 µM; actives 0.21% (n = 370,000); Fibrin DD(E) TRITC-Tn6 fluorescence polarization displacement;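 active = inhibition above a per-campaign cutoff: mean of compounds within control limits plus 3 SD, cut at about 15% in these data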
# DAGLB inhibitor = blocks human DAGLB lipase activity | Q8NCG7 | HEK293T DAGLB membrane lysate, EnzChek fluorogenic substrate | inhibition, % at 5.17 µM | actives 0.059% (n = 340,000) | AID 504411; in the data active = inhibition above about 34%
# Target sequence (Q8NCG7 whole entry, looked up): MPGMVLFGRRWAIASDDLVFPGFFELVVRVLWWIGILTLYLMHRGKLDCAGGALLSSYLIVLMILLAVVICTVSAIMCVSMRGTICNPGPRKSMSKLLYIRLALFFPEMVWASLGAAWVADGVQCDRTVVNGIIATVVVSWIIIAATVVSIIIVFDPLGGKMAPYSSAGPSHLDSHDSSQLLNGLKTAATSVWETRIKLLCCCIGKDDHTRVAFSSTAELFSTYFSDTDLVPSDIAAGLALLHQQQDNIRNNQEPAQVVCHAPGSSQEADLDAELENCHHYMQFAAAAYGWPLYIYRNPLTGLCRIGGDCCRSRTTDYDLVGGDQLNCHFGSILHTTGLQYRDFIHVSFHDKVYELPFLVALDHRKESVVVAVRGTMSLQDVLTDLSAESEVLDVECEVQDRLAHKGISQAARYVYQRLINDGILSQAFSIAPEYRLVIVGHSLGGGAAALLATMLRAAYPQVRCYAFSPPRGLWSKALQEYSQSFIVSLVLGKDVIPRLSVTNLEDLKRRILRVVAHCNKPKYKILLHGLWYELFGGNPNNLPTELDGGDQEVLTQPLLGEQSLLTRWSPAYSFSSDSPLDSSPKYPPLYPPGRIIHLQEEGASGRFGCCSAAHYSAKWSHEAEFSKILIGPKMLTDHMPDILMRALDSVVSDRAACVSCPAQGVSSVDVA
# Tn7 DDE FP = DD(E)-Tn7 binding inhibition, primary FP screen. FP displacement of FITC-Tn7 peptide from fibrin DD(E); 0% = median of compound wells per plate. inhibition, % at 8.3 µM. actives 0.13% (n = 370,000). AID 720508;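 active = inhibition above the mean of compounds falling within the control limits plus 3 SD of them, cut at about 14% in these data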
#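 Assay system: Human clot-derived fibrin DD(E) complex | Buffer or medium: Tris/NaCl/CaCl2 buffer, pH 7.8 | Repeats: One replicate per compound | Benchmarks: Aha-Tn7 high control | Measure: % inhibition scaled between sample-field median and high-control FP | Schedule: 10 min plus 3 h, room temperature | Signal: Fluorescence polarization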
# H9c2 TAG inh = inhibitors of triacylglycerol accumulation; inhibition, % at 12.5 µM; AID 651582; actives 0.66% (n = 230,000); H9c2 cells, Nile Red lipid (TAG) fluorescence; cells loaded with 200 µM oleic acid;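 active = pattern-corrected inhibition of lipid staining of at least 50% with the nuclear-stain viability signal not falling by more than 50%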
# Hits are given with their value; i = inactive; nt = not tested or not shown. A selection: hits, their analogues and other compounds. The true share with any hit is near 1.4%.
SMILES,MT1-MMP act inh,Cardio protect,Tn6 DDE FP,DAGLB inhibitor,Tn7 DDE FP,H9c2 TAG inh
CCN(CC)CCN(C(=O)c1ccc2ccccc2c1)c1nc2ccc(F)cc2s1,i,i,i,i,i,nt
O=C(OCc1cn(Cc2cccc(F)c2F)nn1)N1CCOCC1,nt,nt,i,nt,i,nt
COc1cc(-c2cc(NC=O)c3ncc(-c4ccc(F)cc4)n3c2)cc(OC)c1OC,i,i,i,nt,i,i
CCOc1ccc(C(=O)Nc2cccc(-c3nc4cccnc4o3)c2)cc1Cl,nt,50.0,nt,i,nt,nt
NC(=O)N/N=C\c1cc(Br)ccc1O,i,i,i,i,i,nt
COCCCN1C(=O)[C@H](CC(=O)N2CCN(C(=O)c3ccco3)CC2)[C@]2(C(=O)OC)CCCCC=C12,nt,nt,i,nt,i,nt
COc1cc(NC(=O)c2cc3nc(-c4ccccc4)cc(-c4ccccc4)n3n2)cc(OC)c1OC,i,80,i,i,i,nt
Cc1ccc(C)c(S(=O)(=O)N2CCN(C(=O)Cn3[nH]c(=O)c4ccccc4c3=O)CC2)c1,i,60.8,i,i,i,i
CCn1cc([N+](=O)[O-])c(C(=O)N2N=C(c3ccc4ccccc4c3)CC2c2ccccc2O)n1 (centres undefined),i,i,i,i,i,71
Cn1nnnc1Sc1ncnc2scc(-c3ccc(Br)cc3)c12,i,i,i,i,i,58
CCc1nc2ccc(C(=O)NCCc3ccc(OC)c(OC)c3)cc2nc1CC,i,i,i,i,i,nt
O=C(N/N=C/c1ccccn1)c1[nH]c2ccc([N+](=O)[O-])cc2c1-c1ccccc1,i,84.1,i,i,i,i
C=CCn1c(CNc2ccccc2)nnc1SCC(=O)N/N=C/c1ccc(O)cc1O,i,85,i,i,i,i
CC(C)(C)NC(=O)c1cc(NC(=O)c2cccs2)cc(NC(=O)c2cccs2)c1,i,62.9,nt,i,nt,nt
O=C(N/N=C/c1ccccn1)c1cc(-c2ccc(Br)s2)[nH]n1,i,i,i,i,i,nt
Cc1ccc(COc2ccccc2-c2cc(C(=O)N/N=C/c3cccnc3)[nH]n2)cc1,i,50.2,i,i,i,i
CCCn1nc(C(=O)Nc2nc(-c3ccccn3)cs2)c2ccccc2c1=O,i,86,i,i,i,i
COC(=O)CC1CCc2cc(C)cc(C(=O)CC(C)C)c2O1 (centres undefined),nt,nt,i,nt,i,nt
CCN(CC(=O)Nc1ccc(OC)cc1)C(=O)CCc1nc2ccccc2c(=O)[nH]1,i,89.9,i,i,i,i
CC(=NNc1nc2ccccc2s1)c1ncccn1,i,i,i,i,i,63.2
CN(CCc1ccccc1)C(=O)c1cc2ccccn2n1,nt,nt,i,nt,i,nt
CCOC(=O)[C@]12CCCCC/C=C\1N(CCc1ccc(Cl)cc1)C(=O)[C@H]2CC(=O)N1CCN(C(=O)C2CC2)CC1,nt,nt,i,nt,i,nt
COc1cccc(CCNC(=O)CCc2nc(-c3ccccc3F)no2)c1,nt,nt,i,nt,i,nt
COc1ccc(CN2C(=O)CSCC2(C)C(=O)Nc2ccc3c(c2)OCCO3)cc1 (centres undefined),i,nt,i,nt,i,nt
CCCCc1ccc2nc(NC(=O)c3ccc(Br)o3)sc2c1,nt,nt,i,nt,i,nt
SMILES,MT1-MMP act inh,Cardio protect,Tn6 DDE FP,DAGLB inhibitor,Tn7 DDE FP,H9c2 TAG inh
OCC(CCc1c[nH]c2ccccc12)c1c[nH]c2ccccc12 (centres undefined),nt,nt,i,nt,i,nt
COC(=O)C[C@H]1CC[C@H]2[C@H](COc3ccc(NC(=O)Cc4cccs4)cc3C(=O)N2C)O1,nt,nt,i,nt,i,nt
COC(=O)CSc1nc(C)cc(C(F)(F)F)c1C#N,i,i,i,i,i,i
C/C(=N\Nc1nc(C)cc(C)n1)c1ccc(C)o1,i,i,i,nt,i,i
O=C(N/N=C/c1ccccn1)c1cc(-c2ccc(Cl)s2)[nH]n1,i,59.2,i,i,i,nt
Cc1ccc(N=Cc2cc3c(cc2[N+](=O)[O-])OCO3)cc1[N+](=O)[O-],i,i,i,nt,i,i
COc1ccc(-c2nnc(NC(=O)c3ccc(F)cc3)o2)cc1,i,67.8,i,i,i,i
CCOC(=O)CSc1nc2sc3c(c2c(=O)n1-c1ccccc1)CCN(C(C)C)C3,i,i,19,i,i,nt
CNC(=O)CSc1nc2cc(S(=O)(=O)Nc3ccccc3OC)ccc2o1,i,i,i,i,i,nt
C/C(=N\Nc1nnc2c3ccccc3n(C)c2n1)c1ccc(C)o1,i,70,i,i,i,nt
COc1cc(/C=N/NC(=O)c2cnn3c(C)cc(-c4ccccc4)nc23)ccc1O,i,75.5,i,i,i,i
COc1ccccc1CNC(=O)C1=C(C)C(=O)OC12CCC(C)CC2 (centres undefined),i,i,i,i,i,i
CCC1(C)Cc2c(sc3nc(NN)n(C)c(=O)c23)CO1 (centres undefined),i,51,i,i,i,i
C/C(=N\Nc1nc2ccccc2s1)c1cccs1,i,i,i,i,i,nt
O=C(NN=Cc1ccccc1O)C1CC1,i,i,i,i,i,i
O=c1[nH]ccc2c(O)cccc12,i,90.2,i,i,i,i
Cc1cccc(NC(c2ccc(C)s2)c2ccc3ccc(C)nc3c2O)n1 (centres undefined),i,91,i,i,i,nt
Cc1ccc(C(=O)c2no[n+]([O-])c2C(=O)c2ccc(C)cc2)cc1,i,i,i,i,i,51.9
COc1ccc(-n2c(SCC(=O)Nc3cccc4ccccc34)nnc2-c2ccco2)cc1,nt,nt,i,nt,i,nt
CCC1CCCCN1S(=O)(=O)c1ccc(C(=O)Nc2nnc(-c3cccs3)o2)cc1 (centres undefined),i,75.1,nt,i,nt,i
O=C(Nc1ccccc1C(=O)Nc1ccccc1C(=O)NCc1ccco1)c1ccco1,i,52.5,i,i,i,nt
Cc1ncc(CO)c2c1Oc1nc(-c3ccccc3)nc(SCC(=O)N(C)c3ccccc3)c1C2,nt,nt,i,nt,i,nt
Cn1c(C(=O)Nc2ccc3c(c2)OCCO3)cc2c(=O)n(C)c3ccccc3c21,i,95.2,i,i,i,i
Cc1cccc(-c2nc3c(c(SCC(=O)N4CCOCC4)n2)Cc2c(CO)cnc(C)c2O3)c1,i,51.0,nt,i,nt,nt

# Screening data as filed in PubChem.
